Test results taken from ChEMBL document CHEMBL1144911, “Synthesis and biological evaluation of 5-substituted derivatives of the potent antiherpes agent (north)-methanocarbathymine” (J Med Chem, 2003).

How the values were obtained:
[1] = Inhibitory activity against HSV-1-TK transfected osteosarcoma cells; format: functional
Outline: (§1)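 Osteosarcoma lines (143B-TK⁻ with 0.1 mg/mL 5-BrdU selection; MG-63-hTK1; 143B-TK⁺-HSV1-WT with HAT) grown in MEM/10% FCS. Seeded at 2 × 10³ (143B lines) or 1.5 × 10³ (MG-63) cells/well, exposed to five concentrations over 0.5–500 μM for 4.5 days at 37 °C/5% CO₂. XTT added for 9 h, A450 (ref 750 nm) read against untreated wells. Three independent series in triplicate.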

Homo sapiens [2] = species on record: Homo sapiens; assay: Inhibitory concentration required to reduce HSV-2 induced cytopathogenic effect in human skin fibroblast; format: functional, organism-based
[3] = Cytotoxic concentration against HSV-1 TK- transfected osteosarcoma cells; format: functional; conditions: Human alphaherpesvirus 1; outline: as §1
Human alphaherpesvirus 3 [4] = assay: Minimum cytotoxic concentration that causes alterations of VZV infected Osteosarcoma cell morphology; format: functional
HFF [5] = assay: Cytotoxic concentration for 50% inhibition of cell growth of HSV-2 infected HFF cells determined by CPE assay; format: functional; conditions: Homo sapiens
[6] = (§2) Inhibition constant against HSV-1 TK; format: functional, herpes simplex virus
Human alphaherpesvirus 3 [7] = assay: Antiviral activity against OKA strain of thymidine kinase positive(TK+) Varicella-Zoster Virus (VZV); format: functional, organism-based
[8] = Cytotoxic concentration against HSV-1 TK-transfected osteosarcoma cells; format: functional; conditions: Human alphaherpesvirus 1; outline: as §1
Human alphaherpesvirus 3 [9] = assay: Effective concentration against TK+ Varicella-Zoster Virus (VZV) OKA strain; format: functional, organism-based
Human alphaherpesvirus 3 [10] = assay: Cytotoxic concentration that causes growth inhibition of VZV infected Osteosarcoma cells; format: functional
Human alphaherpesvirus 3 [11] = assay: Antiviral activity against YS/R strain of thymidine kinase negative(TK-) Varicella-Zoster Virus (VZV); format: functional, organism-based
Homo sapiens [12] = species on record: Homo sapiens; assay: Cytotoxic concentration that produces 50% growth inhibition of human skin fibroblast in CPE assay; format: functional
Human alphaherpesvirus 3 [13] = assay: Antiviral activity against 07/1 strain of thymidine kinase negative (TK-) Varicella-Zoster Virus (VZV); format: functional, organism-based
Human alphaherpesvirus 1 = assay: Inhibitory concentration required to reduce HSV-1 induced cytopathogenic effect (CPE) by 50 % in HFF cells; format: functional, organism-based, herpes simplex virus; conditions: Human alphaherpesvirus 1, HFF
[14] = Minimum cytotoxic concentration that causes microscopically detectable alterations of cell morphology; format: functional
[15] = test system: Thymidine kinase (Herpes simplex virus type 1); assay: Catalytic turnover constant against HSV-1 thymidine kinase
Human alphaherpesvirus 3 [16] = assay: Antiviral activity against YS strain of thymidine kinase positive(TK+) Varicella-Zoster Virus (VZV); format: functional, organism-based
Homo sapiens [17] = species on record: Homo sapiens; assay: Inhibitory concentration required to reduce HSV-1 induced cytopathogenic effect (CPE) in human skin fibroblast; format: functional, organism-based
[18] = Catalytic rate constant was determined; format: ADME
Human alphaherpesvirus 3 [19] = assay: Effective concentration against TK- Varicella-Zoster Virus (VZV) 07/1 strain; format: functional, organism-based
Human alphaherpesvirus 2 = assay: Inhibitory concentration required to reduce HSV-2 induced cytopathogenic effect (CPE) by 50 % in HFF cells; format: functional, organism-based; conditions: Human alphaherpesvirus 2, HFF
HFF [20] = assay: Cytotoxic concentration for 50% inhibition of cell growth of HSV-1 infected HFF cells determined by CPE assay; format: functional; conditions: Homo sapiens
Human alphaherpesvirus 3 [21] = assay: Effective concentration against TK+ Varicella-Zoster Virus (VZV)YS strain; format: functional, organism-based
[22] = Cytotoxic concentration that produces 50% inhibition of cell growth.; format: functional
Human alphaherpesvirus 3 [23] = assay: Effective concentration against TK- Varicella-Zoster Virus (VZV) YS/R strain; format: functional, organism-based
[24] = Cytotoxic concentration against non transfected osteosarcoma cells non transfected (MG-63-hTK1); format: functional; outline: as §1
Human alphaherpesvirus 3 [25] = assay: Effective concentration of compound against Varicella-Zoster Virus (VZV); Range is 0.06-0.12 uM; format: functional, organism-based
[26] = as §2; format: functional, herpes simplex virus; remark: listed apart in the source
Outline: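 Purified HSV-1 TK converts [methyl-³H]thymidine to its monophosphate in 50 mM Tris pH 7.5, 5 mM MgCl₂, 5 mM ATP, 2.5 mg/mL BSA under initial-velocity conditions. Three inhibitor concentrations are used, and apparent Ki is taken from Lineweaver–Burk double-reciprocal plots. Six independent assays.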

Homo sapiens [27] = species on record: Homo sapiens; assay: Inhibitory concentration required to reduce vaccinia virus induced cytopathogenic effect (CPE) in human skin fibroblast; format: functional, organism-based
[28] = Selectivity index calculated as CC50/EC50 in the study of cytopathogenic effect by vaccinia virus; format: functional
Homo sapiens [29] = species on record: Homo sapiens; assay: Cytotoxic concentration that produces 50% growth inhibition of human skin fibroblast in VPR assay; format: functional
Homo sapiens [30] = species on record: Homo sapiens; assay: Inhibitory concentration required to reduce vaccinia virus induced virus plaque reduction (VPR) in human skin fibroblast; format: functional, organism-based
HFF [31] = assay: Inhibitory concentration for HSV-1 plaque reduction (VPR) by 50% in HFF cells; format: functional, cell-based; conditions: Homo sapiens
HFF [32] = assay: Cytotoxic concentration for 50% inhibition of cell growth of HSV-2 infected HFF cells determined by VPR assay; format: functional; conditions: Homo sapiens
Outline: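 Run in virus-infected HFF cells within the plaque reduction assay set-up. […] The value was converted from μg/mL to μM.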

Homo sapiens [33] = species on record: Homo sapiens; assay: Inhibitory concentration required to reduce cowpox virus induced virus plaque reduction (VPR) in human skin fibroblast; format: functional, organism-based
[34] = Cytotoxic concentration against osteosarcoma cells stably transfected with HSV-1 TK (143B-TK+-HSV-1-WT); format: functional; conditions: Human alphaherpesvirus 1; outline: as §1
HFF [35] = assay: Inhibitory concentration for HSV-2 plaque reduction (VPR) by 50% in HFF cells; format: functional, cell-based; conditions: Homo sapiens
HFF [36] = assay: Inhibitory concentration to reduce Cowpox virus induced cytopathogenic effect by 50% in HFF cells; format: functional, cell-based; conditions: Homo sapiens
Homo sapiens [37] = species on record: Homo sapiens; assay: Inhibitory concentration required to reduce HSV-2 induced virus plaque reduction (VPR) in human skin fibroblast; format: functional, organism-based
HFF [38] = assay: Concentration to reduce vaccinia virus plaque reduction (VPR) by 50% in HFF cells; format: functional, cell-based; conditions: Homo sapiens
HFF [39] = assay: Concentration to reduce Cowpox virus plaque reduction (VPR) by 50% in HFF cells; format: functional, cell-based; conditions: Homo sapiens
Homo sapiens [40] = species on record: Homo sapiens; assay: Inhibitory concentration required to reduce HSV-1 induced virus plaque reduction (VPR) in human skin fibroblast; format: functional, organism-based
[41] = Selectivity index calculated as CC50/EC50 in the study of cytopathogenic effect by HSV-1; format: functional
Homo sapiens [42] = species on record: Homo sapiens; assay: Inhibitory concentration required to reduce cowpox virus induced cytopathogenic effect (CPE) in human skin fibroblast; format: functional, organism-based
HFF [43] = assay: Cytotoxic concentration for 50% inhibition of cell growth of HSV-1 infected HFF cells determined by VPR assay; format: functional; conditions: Homo sapiens
HFF [44] = assay: Inhibitory concentration to reduce vaccinia virus induced cytopathogenic effect by 50% in HFF cells; format: functional, cell-based; conditions: Homo sapiens
[45] = Selectivity index calculated as CC50/EC50 in the VPR assay of HSV-1; format: functional
[46] = Selectivity index calculated as CC50/EC50 in the study of VPR assay of vaccinia virus; format: functional
[47] = molecular target: T1, Thymidine kinase, cytosolic (Homo sapiens) (UniProt P04183); conditions: herpes simplex virus
T1 sequence (whole entry): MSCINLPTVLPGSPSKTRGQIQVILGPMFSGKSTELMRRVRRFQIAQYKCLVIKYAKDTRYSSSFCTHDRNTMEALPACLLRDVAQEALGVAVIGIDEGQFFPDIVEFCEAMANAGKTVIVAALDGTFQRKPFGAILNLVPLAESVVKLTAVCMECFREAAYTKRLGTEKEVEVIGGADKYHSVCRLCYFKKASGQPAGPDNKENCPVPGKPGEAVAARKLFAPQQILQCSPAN

O=c1[nH]c(=O)n([C@H]2C[C@H](O)[C@]3(CO)C[C@H]23)cc1I
CC50 [1]: 25 µM
EC50 (Homo sapiens [2]): 9.06 µM
CC50 [3]: > 500 µM
MCC (Human alphaherpesvirus 3 [4]): > 5 µM
CC50 (HFF [5]): > 275 µM
Ki [6]: 85.8 µM
EC50 (Human alphaherpesvirus 3 [7]): 0.16 µM
CC50 [8]: 25 µM
EC50 (Human alphaherpesvirus 3 [9]): 0.16 µM
CC50 (Human alphaherpesvirus 3 [10]): > 200 µM
EC50 (Human alphaherpesvirus 3 [11]): 3 µM
CC50 (Homo sapiens [12]): > 275 µM
EC50 (Human alphaherpesvirus 3 [13]): > 5 µM
EC50 (Human alphaherpesvirus 1): > 275 µM
MCC [14]: > 5 µM
k cat [15]: 0.14 s⁻¹
EC50 (Human alphaherpesvirus 3 [16]): 0.12 µM
EC50 (Homo sapiens [17]): > 275 µM
k cat [18]: 0.14 s⁻¹
EC50 (Human alphaherpesvirus 3 [19]): > 5 µM
EC50 (Human alphaherpesvirus 2): 9.06 µM
CC50 (HFF [20]): > 275 µM
EC50 (Human alphaherpesvirus 3 [21]): 0.12 µM
CC50 [22]: > 200 µM
EC50 (Human alphaherpesvirus 3 [23]): 3 µM
CC50 [24]: 300 µM

O=c1[nH]c(=O)n([C@H]2C[C@@H](CO)[C@H](O)C2)cc1/C=C/Br
EC50 (Human alphaherpesvirus 3 [25]): 0.12 µM

O=c1[nH]c(=O)n([C@H]2C[C@H](O)[C@]3(CO)C[C@H]23)cc1/C=C/Br
EC50 (Homo sapiens [2]): > 291 µM
MCC (Human alphaherpesvirus 3 [4]): > 5 µM
CC50 (HFF [5]): > 291 µM
EC50 (Human alphaherpesvirus 3 [7]): 0.005 µM
Ki [26]: 62.9 µM
EC50 (Human alphaherpesvirus 3 [9]): 0.005 µM
CC50 (Human alphaherpesvirus 3 [10]): > 200 µM
EC50 (Human alphaherpesvirus 3 [11]): > 5 µM
CC50 (Homo sapiens [12]): > 291 µM
EC50 (Human alphaherpesvirus 3 [13]): > 5 µM
EC50 (Human alphaherpesvirus 1): 6.41 µM
MCC [14]: > 5 µM
k cat [15]: 0.07 s⁻¹
EC50 (Human alphaherpesvirus 3 [16]): 0.007 µM
EC50 (Homo sapiens [17]): 6.41 µM
k cat [18]: 0.07 s⁻¹
EC50 (Human alphaherpesvirus 3 [19]): > 5 µM
EC50 (Human alphaherpesvirus 2): > 291 µM
CC50 (HFF [20]): > 291 µM
EC50 (Human alphaherpesvirus 3 [21]): 0.007 µM
CC50 [22]: > 200 µM
EC50 (Human alphaherpesvirus 3 [23]): > 5 µM

O=c1[nH]c(=O)n([C@H]2C[C@H](O)[C@]3(CO)C[C@H]23)cc1Br
EC50 (Homo sapiens [27]): 2.01 µM
SI [28]: >156
CC50 (Homo sapiens [29]): > 315 µM
EC50 (Homo sapiens [30]): 8.19 µM
EC50 (Homo sapiens [2]): 2.2 µM
MCC (Human alphaherpesvirus 3 [4]): > 50 µM
EC50 (HFF [31]): 0.095 µM
CC50 (HFF [5]): > 315 µM
Ki [6]: 69.8 µM
EC50 (Human alphaherpesvirus 3 [7]): 0.2 µM
CC50 (HFF [32]): > 315 µM
EC50 (Human alphaherpesvirus 3 [9]): 0.2 µM
EC50 (Homo sapiens [33]): 10.7 µM
CC50 [34]: 150 µM
EC50 (HFF [35]): 0.378 µM
CC50 (Human alphaherpesvirus 3 [10]): > 200 µM
EC50 (HFF [36]): 36.3 µM
EC50 (Human alphaherpesvirus 3 [11]): 4 µM
EC50 (Homo sapiens [37]): 0.378 µM
CC50 (Homo sapiens [12]): > 315 µM
EC50 (Human alphaherpesvirus 3 [13]): > 20 µM
EC50 (HFF [38]): 8.19 µM
EC50 (Human alphaherpesvirus 1): 1.23 µM
MCC [14]: > 50 µM
k cat [15]: 0.15 s⁻¹
EC50 (HFF [39]): 10.7 µM
EC50 (Homo sapiens [40]): 0.095 µM
EC50 (Human alphaherpesvirus 3 [16]): 0.2 µM
SI [41]: > 256
EC50 (Homo sapiens [17]): 1.23 µM
k cat [18]: 0.15 s⁻¹
EC50 (Human alphaherpesvirus 3 [19]): > 20 µM
EC50 (Homo sapiens [42]): 36.3 µM
EC50 (Human alphaherpesvirus 2): 2.2 µM
CC50 (HFF [43]): > 315 µM
EC50 (HFF [44]): 2.01 µM
CC50 (HFF [20]): > 315 µM
SI [45]: > 3320
EC50 (Human alphaherpesvirus 3 [21]): 0.2 µM
CC50 [22]: > 200 µM
EC50 (Human alphaherpesvirus 3 [23]): 4 µM
CC50 [24]: 330 µM
SI [46]: >38

Cc1cn([C@H]2C[C@H](O)[C@@H](CO)O2)c(=O)[nH]c1=O [DOXRIBTIMINE]
k cat [47]: 0.35 s⁻¹
k cat [18]: 0.35 s⁻¹
